We go through two compounds from ChEMBL document CHEMBL6134793, “Synthesis and structure-activity study of the antimicrobial lipopeptide brevibacillin” (RSC Med Chem, 2024).

The subject of one series is Bacillus subtilis. As to the kind of experiment: Antimicrobial activity against Bacillus subtilis ATCC 23957 assessed as growth inhibition by microdilution assay. Format: functional. An outline of the steps:
(§1)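 Twofold serial microdilution of peptide (stocks 2 mg mL−1, diluted to 512 μg mL−1 in water with 10% DMSO) in strain medium, about 1 × 10^4 cfu per well. Media: TSB 20 h 37 °C (S. aureus, L. monocytogenes, B. subtilis, E. faecalis); LB 20 h 37 °C (P. aeruginosa, S. enterica, E. coli); Brucella 48 h 37 °C (C. coli). A595 read; MIC = lowest concentration with no visible growth; triplicate.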
(In general: In broth dilution the organism is exposed to a series of concentrations in liquid medium.)

In a further series the test system is Clostridium perfringens. As to the kind of experiment: Antimicrobial activity against Clostridium perfringens ATCC 3628 assessed as growth inhibition by microdilution assay. Format: functional. The essentials:
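Broth microdilution: twofold serial peptide dilutions in reinforced clostridial medium (RCM), seeded with about 1 × 10^4 cfu per well, incubated 20 h at 37 °C. Working solution 512 μg mL−1 made from a 2 mg mL−1 stock in water with 10% DMSO. Growth read as absorbance at 595 nm. MIC taken as the lowest concentration giving complete inhibition of visible growth; run in triplicate.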

The subject of another series is Escherichia coli. As to the kind of experiment: Antimicrobial activity against Escherichia coli ATCC 25922 assessed as growth inhibition by microdilution assay. It is filed as functional. The essentials:
as §1

In the next series the test system is Listeria monocytogenes. As to the kind of experiment: Antimicrobial activity against Listeria monocytogenes ATCC 19111 assessed as growth inhibition by microdilution assay. It is filed as functional. An outline of the steps: as §1
Series [1] in a line: Hemolytic activity in human erythrocytes at 128 ug/ml measured after 1 hr by absorbance based assay relative to control. Format: toxicity, cell-based, Erythrocyte. Particulars: at 128 µg/mL, read-out: Activity. An outline of the steps: (§2)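 Washed human donor erythrocytes at 1% hematocrit in PBS pH 7.4 exposed to twofold peptide dilutions (final 2–256 μg mL−1, up to 1% DMSO) for 1 h at 37 °C. After centrifugation, supernatant A405 read. % hemolysis relative to PBS (0%) and 1% Triton X-100 (100%). Triplicate; mean ± SEM.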

In series [2] the test system is Staphylococcus aureus. As to the kind of experiment: Antimicrobial activity against Staphylococcus aureus ATCC 6538 assessed as growth inhibition by microdilution assay. Format: functional. An outline of the steps: as §1
The subject of series [3] is Pseudomonas aeruginosa. As to the kind of experiment: Antimicrobial activity against Pseudomonas aeruginosa ATCC […] assessed as growth inhibition by microdilution assay. It is filed as functional. An outline of the steps: as §1
The next series relates to Campylobacter coli. As to the kind of experiment: Antimicrobial activity against Campylobacter coli ATCC 33559 assessed as growth inhibition by microdilution assay. Format: functional. The essentials: as §1
Series [4] in a line: Hemolytic activity in human erythrocytes assessed as fold decrease at 256 ug/ml measured after 1 hr by absorbance based assay relative to brevibacillin. Particulars: erythrocyte, dose 256 µg/ml. It is filed as toxicity, cell-based. An outline of the steps:
as §2

Series [5] can be described thus: Cytotoxicity against human Caco-2 cells assessed as inhibition of cell viability incubated for 48 hrs by Cell Titer GLO assay. Format: toxicity, cell-based. An outline of the steps: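 Caco-2 cells in DMEM with 10% FCS, seeded 25 000 per well, adhered overnight, then given peptide at 2–256 μg mL−1 in complete medium for 48 h at 37 °C, 5% CO2. Controls: cisplatin 125 μM; 0.1% DMSO medium. Viability by ATP luminescence (CellTiter-Glo) versus untreated cells; IC50 from dose–response; mean ± SEM of at least three independent experiments.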
A general note: Cellular ATP, detected with luciferase, serves as a proxy for viable cell number.

Series [6] in a line: Antimicrobial activity against Salmonella enterica serovar Newport ATCC 6962 assessed as growth inhibition by microdilution assay. Format: functional, Salmonella enterica subsp. enterica serovar Newport. An outline of the steps:
as §1

Series [7] has as its system Staphylococcus aureus. As to the kind of experiment: Antimicrobial activity against Staphylococcus aureus ATCC 6538 assessed as diameter of growth inhibition at 128 ug/ml by radial diffusion assay. The note with it: dose 128 µg/ml. Format: functional. An outline of the steps:
(§3)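 Agar well diffusion. Overnight cultures inoculated at 1% into 0.75% soft agar (TSB for S. aureus, LB for P. aeruginosa). Each well received 80 μL of peptide at 128 μg mL−1 in water with 10% DMSO; 10% DMSO served as negative control. Inhibition zone diameter scored after strain-specific incubation.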

The subject of series [8] is Staphylococcus aureus. As to the kind of experiment: Bacteriostatic activity against Staphylococcus aureus ATCC 6538 assessed as MBC/MIC ratio by microdilution assay. It is filed as functional. The essentials:
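MIC wells showing complete inhibition were sampled, 10 μL spread on agar and incubated 48 h under strain conditions; MBC = lowest concentration giving no growth on agar. MIC by broth microdilution (TSB 20 h 37 °C for S. aureus; Brucella 48 h 37 °C for C. coli). Triplicate.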

The next series concerns Enterococcus faecalis. As to the kind of experiment: Antimicrobial activity against Enterococcus faecalis ATCC 29212 assessed as growth inhibition by microdilution assay. It is filed as functional. The essentials:
as §1

The test system of series [9] is Pseudomonas aeruginosa. As to the kind of experiment: Antimicrobial activity against Pseudomonas aeruginosa ATCC […] assessed as diameter of growth inhibition at 128 ug/ml by radial diffusion assay. It is filed as functional. Particulars: dose 128 µg/ml. The essentials: as §3
Series [10] relates to Pseudomonas aeruginosa. As to the kind of experiment: Antimicrobial activity against Pseudomonas aeruginosa ATCC […] assessed as growth inhibition at 128 ug/ml by radial diffusion assay. It is filed as functional, organism-based. Particulars: dose 128.0 µg/ml. An outline of the steps:
as §3

Series [11] is described as follows: Hemolytic activity in human erythrocytes at 128 to 256 ug/ml measured after 1 hr by absorbance based assay. Particulars: erythrocyte, dose 128-256 µg/ml. It is filed as toxicity, cell-based. The essentials: as §2
In series [12] the test system is Staphylococcus aureus. As to the kind of experiment: Antimicrobial activity against Staphylococcus aureus ATCC 6538 assessed as growth inhibition at 128 ug/ml by radial diffusion assay. Format: functional, organism-based. The note with it: dose 128.0 µg/ml. An outline of the steps:
as §3

In brackets after ≈: the same amount, converted by molar mass. Activity calls are given as the source filed them. No cut-off for these calls is given here.

As usually defined, the MIC is the lowest concentration that inhibits growth of the organism. As usually defined, the IC50 is the concentration at which inhibition is half-maximal.

Consider `C/C=C(/NC(=O)[C@@H](O)[C@@H](C)CC)C(=O)N[C@@H](CC(C)C)C(=O)N[C@H](CCCN)C(=O)N[C@H](C(=O)N[C@H](C(=O)N[C@H](C(=O)N[C@H](CCCCN)C(=O)N[C@H](C(=O)N[C@H](C(=O)N[C@@H](CCCCN)C(=O)N[C@H](Cc1ccc(O)cc1)C(=O)N[C@@H](CC(C)C)C(=O)N[C@H](CO)C(C)C)C(C)C)C(C)C)C(C)C)C(C)C)C(C)C`, for which the MIC in the series with Bacillus subtilis was 8 µg/mL; with Clostridium perfringens it was 16 µg/mL; in the series on Escherichia coli it was 64 µg/mL; with Listeria monocytogenes, 4 µg/mL; with Staphylococcus aureus [2], 4 µg/mL; in the series with Pseudomonas aeruginosa [3] it was 4 µg/mL. For the same compound, the minimum inhibitory concentration (MIC) was 32 µg/mL in the series on Campylobacter coli, above 128 µg/mL in [6] and 32 µg/mL in the series on Enterococcus faecalis. In series [1], the hemolysis at 1 h, 128 ug/ml stood at 0.65%. Also, the “fold change (FC)” value in series [4] amounted to 25. Also, the IC50 at 48 h in [5] was 87.5 µg/mL (≈ 56.2 µM). The Activity with Staphylococcus aureus [7] stood at 11 mm; with Pseudomonas aeruginosa [9], 12 mm. For the same compound, in the series on Staphylococcus aureus [8], the Ratio is 8.

For `C/C=C(/NC(=O)[C@@H](O)[C@@H](C)CC)C(=O)N[C@@H](CC(C)C)C(=O)N[C@H](CCCN)C(=O)N[C@H](C(=O)N[C@H](C(=O)N[C@H](C(=O)N[C@H](CCCCN)C(=O)N[C@H](C(=O)N[C@H](C(=O)N[C@@H](CCCCN)C(=O)N[C@H](Cc1ccc(O)cc1)C(=O)N[C@@H](CC(C)C)C(=O)N[C@H](C(=O)O)C(C)C)C(C)C)C(C)C)C(C)C)[C@@H](C)CC)[C@@H](C)CC`, the minimum inhibitory concentration (MIC) in the series with Bacillus subtilis was above 128 µg/mL; in the series with Clostridium perfringens, above 128 µg/mL; in the series with Escherichia coli it was above 128 µg/mL; in the series with Listeria monocytogenes it was 128 µg/mL; in the series with Staphylococcus aureus [2] it was above 128 µg/mL; in the series with Pseudomonas aeruginosa [3], above 128 µg/mL. The minimum inhibitory concentration (MIC) in the series on Campylobacter coli is 32 µg/mL; in [6], above 128 µg/mL; in the series with Enterococcus faecalis, above 128 µg/mL. Further, the “growth inhibition (qualitative call)” value with Pseudomonas aeruginosa [10] and in the series with Staphylococcus aureus [12] was “inactive” throughout. In addition, the Activity result in series [11] is on record as “Non-toxic”. Further, in series [5], the half-maximal inhibitory concentration (IC50) at 48 h is above 256 µg/mL.
